Experiments:
Rattus norvegicus [1] = assay: Inhibition of shelf-jump avoidance in rats after peroral administration.; assay type: functional
Method in brief: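 One-way shelf-jump conditioned avoidance responding in rats. ED50 determined from at least three doses (N = 9).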

Mus musculus [2] = assay: Inhibition of locomotor activity in mouse after intraperitoneal administration; assay type: functional
Mus musculus [3] = assay: Inhibition of induction of ataxia in mouse after intraperitoneal administration; assay type: functional; conditions: ip
Rattus norvegicus [4] = assay: Inhibition of Sidman avoidance in rats after peroral administration; assay type: functional; conditions: po
Method in brief: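 Continuous (Sidman) avoidance responding in rats with oral dosing. At least three doses per drug, four animals per dose. ED50 reported ± SEM.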

Monkey = assay: Inhibition of Sidman avoidance in squirrel monkeys after the compound administered perorally; assay type: functional; conditions: in Saimiri, po
Method in brief: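 Oral dosing in squirrel monkeys trained on continuous (Sidman) avoidance responding. ED50 reported ± SEM.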

Adenosine receptor A1 = target: T1, Adenosine receptor A1 (Rattus norvegicus, UniProt P25099); assay: Displacement of [3H]-CHA (N6-Cyclohexyl adenosine) from adenosine A1 receptor in rat brain; assay type: tissue-based
T1 sequence (P25099 whole entry): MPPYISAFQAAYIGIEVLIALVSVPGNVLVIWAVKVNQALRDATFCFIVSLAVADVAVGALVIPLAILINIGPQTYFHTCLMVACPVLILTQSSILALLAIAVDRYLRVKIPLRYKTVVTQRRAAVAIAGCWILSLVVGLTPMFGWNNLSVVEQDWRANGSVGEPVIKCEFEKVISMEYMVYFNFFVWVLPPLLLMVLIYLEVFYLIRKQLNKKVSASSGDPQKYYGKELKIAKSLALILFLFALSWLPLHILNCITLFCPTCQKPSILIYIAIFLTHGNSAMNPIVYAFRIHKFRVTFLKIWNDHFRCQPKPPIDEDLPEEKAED
Method in brief: (§1)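 Rat brain radioligand displacement binding. IC50 values (μM) were derived by nonlinear regression from four or five concentrations of compound.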

[5] = Displacement of [3H]CHA (N6-Cyclohexyl adenosine) from rat brain adenosine A1 receptor
[6] = target: Serotonin 1 (5-HT1) receptor (Rattus norvegicus, UniProt P28564+P30940+P19327+P28565); assay: Displacement of [3H]-5-HT from serotonin-1 neurotransmitter receptor in rat brain; assay type: tissue-based; method in brief: as §1
[7] = target: Beta-1 adrenergic receptor (Rattus norvegicus, UniProt P18090); assay: Displacement of [3H]DHA (Dihydroalprenolol) from beta-1 adrenergic receptor in rat brain; assay type: tissue-based; method in brief: as §1
Chain of Beta-1 adrenergic receptor (P18090 whole entry): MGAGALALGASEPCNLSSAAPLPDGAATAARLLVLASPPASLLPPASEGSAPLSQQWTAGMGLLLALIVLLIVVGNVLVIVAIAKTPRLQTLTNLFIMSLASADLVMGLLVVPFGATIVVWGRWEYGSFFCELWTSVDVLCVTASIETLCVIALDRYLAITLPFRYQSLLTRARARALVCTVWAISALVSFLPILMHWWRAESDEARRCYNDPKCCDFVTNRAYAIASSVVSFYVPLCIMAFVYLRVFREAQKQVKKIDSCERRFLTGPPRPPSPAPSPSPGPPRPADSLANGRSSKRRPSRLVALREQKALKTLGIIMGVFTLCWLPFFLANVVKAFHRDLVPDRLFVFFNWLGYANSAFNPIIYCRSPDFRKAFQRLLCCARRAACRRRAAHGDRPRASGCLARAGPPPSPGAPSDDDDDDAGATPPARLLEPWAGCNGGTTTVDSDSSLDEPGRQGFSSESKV

[8] = target: Beta-2 adrenergic receptor (Rattus norvegicus, UniProt P10608); assay: Displacement of [3H]DHA (Dihydroalprenolol) from beta-2 adrenergic receptor in rat brain; assay type: tissue-based; method in brief: as §1
Chain of Beta-2 adrenergic receptor (P10608 whole entry): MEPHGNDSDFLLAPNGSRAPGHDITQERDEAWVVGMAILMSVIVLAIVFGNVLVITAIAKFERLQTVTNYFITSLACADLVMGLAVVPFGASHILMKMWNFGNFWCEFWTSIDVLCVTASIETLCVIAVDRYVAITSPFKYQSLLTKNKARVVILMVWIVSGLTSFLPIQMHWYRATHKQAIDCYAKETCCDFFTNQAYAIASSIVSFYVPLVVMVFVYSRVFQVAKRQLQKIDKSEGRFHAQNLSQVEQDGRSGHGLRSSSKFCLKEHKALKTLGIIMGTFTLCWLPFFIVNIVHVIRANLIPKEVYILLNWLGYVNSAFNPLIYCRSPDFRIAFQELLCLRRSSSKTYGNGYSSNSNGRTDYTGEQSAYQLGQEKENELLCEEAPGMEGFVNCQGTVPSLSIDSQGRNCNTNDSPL

[9] = Rattus norvegicus, po, read-out: ED50
[10] = Mus musculus, ip, read-out: ED50

Row | Compound | ED50 (Rattus norvegicus [1]; [9]) [mg/kg] | ED50 (Mus musculus [2]; [10]) [mg/kg] | ED50 (Mus musculus [3]) [mg/kg] | further results
1 | CCOC(=O)CC1=Nc2c(C)nn(C)c2C2=NC(C)CN12 (configuration not stated) | > 100 | > 100 | > 100 | 
2 | CCC1=Nc2c(C)nn(C)c2C2=NCC(C)N12 (configuration not stated) |  | 28.3 | > 100 | 
3 | CCn1nc(C)c2c1C1=NCCN1C(C)=N2 |  | 22.7 | > 100 | ED50 (Rattus norvegicus [4]): 15.3 mg/kg
4 | Cc1nc2c3c(nc(C)n2c1C)c(C)nn3C | 10 | 39.7 | > 100 | 
5 | CC1=Nc2c(C)nn(C)c2C2=NC(C)CN12 (configuration not stated) |  | 32.1 | > 100 | 
6 | CCC1=Nc2c(C)nn(C)c2C2=NC(CC)CN12 (configuration not stated) | 32 | 21.7 | > 100 | 
7 | CCc1nc2c(C)nn(C)c2c2nc(C)cn12 |  | 36.8 | > 100 | ED50 (Rattus norvegicus [4]): 11.4 mg/kg
8 | CCc1nc2c(C)nn(C)c2c2ncc(C)n12 | 11 | 35.5 | > 100 | 
9 | Cc1nn(C)c2c1N=CN1CCN=C21 |  | 39.3 | > 100 | 
10 | CCC1=Nc2c(C)nn(C)c2C2=NC(C)CN12 (configuration not stated) |  | 21.6 | > 100 | ED50 (Rattus norvegicus [4]): 15.7 mg/kg
11 | CC[C@@H]1CN2C(C)=Nc3c(C)nn(C)c3C2=N1 | 12 | 61.1 | > 100 | 
12 | CCC1=Nc2c(C)nn(C)c2C2=NCCN12 | 17 | 22.8 | > 100 | ED50 (Rattus norvegicus [4]): 24.4 mg/kg
13 | CC1=Nc2c(C)nn(C)c2C2=N[C@@H](C(C)C)CN12 |  | 57.3 | > 100 | 
14 | CCn1nc(C)c2c1C1=NCC(c3ccccc3)N1C(C)=N2 (configuration not stated) | > 100 | 75.5 | > 100 | 
15 | Cc1nn(C)c2c1N=C(c1ccccc1)N1CC(C)N=C21 (configuration not stated) | 65 | 62.5 | > 100 | 
16 | Cc1nn(C)c2c1N=C(Cc1ccccc1)N1CC(C)N=C21 (configuration not stated) | 62 | 21.9 | > 100 | 
17 | CCCn1nc(C)c2c1C1=NC(C)CN1C(C)=N2 (configuration not stated) |  | 37.7 | > 100 | 

Row | Compound | ED50 (Rattus norvegicus [1]; [9]) [mg/kg] | ED50 (Mus musculus [2]; [10]) [mg/kg] | ED50 (Mus musculus [3]) [mg/kg] | further results
18 | Cc1nn(C)c2c1N=CN1CC(C)N=C21 (configuration not stated) |  | 49.2 | > 100 | 
19 | CCC1=Nc2c(C)nn(CC)c2C2=NC(C)CN12 (configuration not stated) |  | 27.2 | > 100 | ED50 (Rattus norvegicus [4]): 15.8 mg/kg
20 | Cc1cn2c(CC(=O)O)nc3c(C)nn(C)c3c2n1 | > 100 | > 100 | > 100 | 
21 | CCn1nc(C)c2c1C1=NC(C)CN1C(C)=N2 (configuration not stated) |  | 25.7 | > 100 | ED50 (Rattus norvegicus [4]): 14.8 mg/kg
22 | Cc1nn(C)c2c1N=C(C1CC1)N1CC(C)N=C21 (configuration not stated) | 12 | 46.1 | > 100 | 
23 | CCc1nc2c(C)nn(C)c2c2nc(C)c(Cl)n12 | 100 | > 100 | > 100 | 
24 | CCc1nc2c(C)nn(C)c2c2nccn12 | 15 | 34.2 | > 100 | 
25 | Cc1nn(C)c2c1N=C(C(C)C)N1CC(C)N=C21 (configuration not stated) | 41 | > 100 | > 100 | 
26 | Cc1cn2c(C)nc3c(C)nn(C)c3c2n1 | < 32 | 73 | > 100 | 
27 | CCc1cn2c(CC)nc3c(C)nn(C)c3c2n1 | 16 | 20.6 | > 30 | 
28 | CC1=Nc2c(C)nn(C)c2C2=NC(C)(C)CN12 |  | 22.7 | > 100 | ED50 (Rattus norvegicus [4]): 53.7 mg/kg
29 | Cc1nn(C)c2c1nc(C)n1cc(Cc3ccccc3)nc21 | 86 | 83.3 | > 100 | 
30 | CC[C@H]1CN2C(C)=Nc3c(C)nn(C)c3C2=N1 | 38 | 42.8 | > 100 | 
31 | CC1=Nc2c(C)nn(C)c2C2=NC(C)C(C)N12 (stereo in doubt; cis) |  |  |  | ED50 (Rattus norvegicus [1]): 26 mg/kg; ED50 (Mus musculus [2]): 37.8 mg/kg
32 | CC1=Nc2c(C)nn(C)c2C2=NC(C)C(C)N12 (stereo in doubt; trans) |  | 69.1 | > 100 | 
33 | O=C(CCCN1CCC(O)(c2ccc(Cl)cc2)CC1)c1ccc(F)cc1 [HALOPERIDOL] | 0.3 | 0.27 | > 3 | ED50 (Rattus norvegicus [4]): 0.8 mg/kg
34 | CSc1ccc2c(c1)N(CCC1CCCCN1C)c1ccccc1S2 (configuration not stated) [THIORIDAZINE] | 5.8 | 4.4 | > 10 | ED50 (Monkey): 3.9 mg/kg; IC50 (Adenosine receptor A1): > 10 µM; IC50 [5]: > 10 µM; IC50 [6]: 8.7 µM; IC50 [7]: > 10 µM; IC50 [8]: > 10 µM

— ChEMBL document CHEMBL1124042, “Synthesis and potential antipsychotic activity of 1H-imidazo[1,2-c]pyrazolo[3,4-e]pyrimidines” (J Med Chem, 1988)
